Most compounds without a hit are left out; they make up all but 3.4% or so of the library.
E-selectin induc = E-selectin induction on HUVECs; HUVEC E-selectin immunofluorescence imaging; normalized: neutral wells 0, TNF-alpha wells 100; activation, % at 7.58 µM; 0.37% of 260,000 active; AID 686992;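 active = mean E-selectin-positive cell signal at least 10% of the positive control, reached in at least 60% of replicates, without over 20% cell loss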
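assay system = HUVEC, human umbilical vein endothelial cells | input = 3,000 HUVEC seeded per well | medium = EGM-2 growth medium on 0.1% gelatin-coated wells | dosing = one compound dose added by pin transfer | signal = immunofluorescence imaging | read-out basis = % PE-positive cells | control set = TNF-alpha, DMSO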
S100A4 inh HTS = inhibitors of human S100A4 binding to myosin IIA peptide; AID 652163; inhibition, % at 10.7 µM; P26447; 0.14% of 360,000 active; S100A4/TAMRA-MyoIIA peptide fluorescence polarization;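 active = mean inhibition of at least 70% across replicates, with every replicate also reaching that level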
Target sequence (P26447 whole entry, looked up): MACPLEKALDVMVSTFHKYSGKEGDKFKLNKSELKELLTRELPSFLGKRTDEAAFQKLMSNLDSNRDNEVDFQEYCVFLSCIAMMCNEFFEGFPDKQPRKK
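Test system: S100A4 monomer protein; Medium: HEPES pH 7.2 with CaCl2, KCl, NaCl, DTT, Triton; Probe or stimulus: TAMRA-labelled myosin IIA heavy-chain peptide probe, 5 nM; Doses: one dose per compound; Times: polarization read 5 min after assay mix addition, stable 5–60 min; Benchmarks: neutral control DMSO, positive control TFP.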
Ecoli rRNA inh = inhibits bacterial ribosomal RNA function over humanized ribosomes; E. coli WT GFP vs humanized-ribosome RFP mutants, fluorescence, 24 h; stronger effect = lower value; DMSO median 0, no signal -100; GFP signal change (wild-type ribosome), % (concentration not given with the values); 1.6% of 350,000 active;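 active = significant combined selectivity score with lowered wild-type GFP, culture density cut under 30%, mutant RFP and density less affected; inactive = any of these conditions unmet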
AF4-AF9 inh = blocks AF4 peptide binding to human AF9 | P42568 | AlphaScreen, biotin-AF4 peptide binding to FLAG-AF9 | inhibition, % at 10 µM | 0.47% of 350,000 active | AID 651704;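 active = every replicate reaching a set inhibition limit, whatever the replicate mean, cut at about 25% in these data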;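 also: 0% = plate neutral control median and 100% = total signal loss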
ERAP1 inh = ERAP1 (human) enzyme inhibition; 0.15% of 340,000 active; AID 652197; recombinant ERAP1, Leu-AMC fluorescence, 60 min; Q9NZ08; inhibition, % at 10.7 µM;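 active = mean replicate inhibition of at least 30%, or all replicates individually reaching that 30% level; inactive = mean below 30% and not every replicate reaching it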;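 also: 0% = neutral control wells and 100% = L-leucinethiol positive control wells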
SIRT5 inh = blocks human SIRT5 desuccinylation of peptide; Q9NXA8; Purified SirT5, succinyl-peptide AMC, trypsin-coupled fluorescence; inhibition, % at 15 µM; 1.1% of 330,000 active; in the data active = inhibition above about 15%
Target sequence (Q9NXA8 whole entry, looked up): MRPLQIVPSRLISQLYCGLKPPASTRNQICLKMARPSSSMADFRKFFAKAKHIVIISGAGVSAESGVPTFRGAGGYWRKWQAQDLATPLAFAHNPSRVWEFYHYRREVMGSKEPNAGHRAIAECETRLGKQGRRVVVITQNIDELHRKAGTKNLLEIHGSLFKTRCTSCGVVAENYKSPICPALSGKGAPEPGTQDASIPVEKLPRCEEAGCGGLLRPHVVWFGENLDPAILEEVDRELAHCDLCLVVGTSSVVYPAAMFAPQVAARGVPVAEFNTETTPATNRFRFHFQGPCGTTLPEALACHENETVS
The depositor's hits bear a star; . = no result shown.

SMILES | E-selectin induc | S100A4 inh HTS | Ecoli rRNA inh | AF4-AF9 inh | ERAP1 inh | SIRT5 inh
Cc1cc(N2C(=O)C(O)=C(C(=O)c3ccco3)C2c2cccc(Cl)c2)no1 (centres undefined) | -0.1 | -1.5 | -31.9* | -0.5 | 3.0 | 5.3
O=C(O)c1ccc(S(=O)(=O)Nc2cccc(CP(=O)(c3ccccc3)c3ccccc3)c2)cc1 | . | 0.4 | 2.0 | -6.6 | 0.3 | -3.4
CCOc1ccc(-c2c(=O)n(OCC)c3ccccc3[n+]2[O-])cc1 | . | -4.0 | 8.3 | 0.0 | 5.7 | -1.4
CC(C)N(C(=O)COC(=O)[C@H](C)NC(=O)c1ccco1)c1ccccc1 | . | -14.2 | 16.0 | -0.7 | 1.5 | 30.7*
C[C@H](CO)N1C[C@H](C)[C@H](CN(C)Cc2ccc3c(c2)OCO3)Oc2ccc(NC(=O)Nc3ccc4c(c3)OCO4)cc2CC1=O | 0.0 | -4.4 | -3.6 | 1.9 | 0.1 | -5.9
CC=Cc1ccc2n(c1=O)C[C@H]1[C@H](CO)[C@@H](C(=O)NCC3CC3)N(Cc3ccncc3)[C@@H]21 (mixture of isomers) | 0.0 | 0.9 | 1.3 | -0.6 | 0.2 | 2.7
CCCNC(=O)Nc1ccc2c(c1)C(=O)N(C)[C@H]1CC[C@@H](CC(=O)O)O[C@H]1CO2 | 0.1 | . | 2.5 | . | . | .
CO[C@@H](CN(C)S(=O)(=O)c1ccccc1)[C@@H](C)CN(Cc1ccccc1Cl)[C@@H](C)CO | 0.0 | 7.4 | -1.1 | 1.2 | -0.2 | -4.2
CCc1ccc(NC(=O)CCC(=O)N2CCSc3ccccc32)cc1 | -0.1 | 5.8 | -21.6 | -2.9 | -1.2 | -5.8
O=C(Nc1nc2cc3c(cc2s1)OCCO3)C1=COCCO1 | . | 8.8 | -7.2 | -1.1 | 0.9 | 10.2
O=C(N/N=C/c1ccccn1)c1ccncc1 | 2.1 | 1.4 | 8.9 | -2.8 | 1.6 | 5.7
CCN(CC)CCN(C(=O)c1ccc([N+](=O)[O-])cc1)c1nc2c(OC)cccc2s1 | 0.0 | -5.7 | 6.5 | -3.9 | 0.2 | -2.2
Cn1c(=O)c2c(-c3ccccc3)n(-c3ccccc3O)cc2n(C)c1=O | . | 1.9 | 1.3 | 3.2 | -0.1 | -1.8
O=C1C=C(Nc2ccc(O)cc2)CC(c2ccco2)C1 (centres undefined) | -0.6 | . | . | . | . | .
COc1cc(/C=C2\C(=N)N3N=C(S(C)(=O)=O)SC3=NC2=O)cc(OC)c1OCCOc1ccc(C)cc1 | -0.1 | -0.3 | -2.6 | 5.4 | 8.8 | 20.0*
COCCNC(=O)C[C@@H]1C[C@H]2c3cc(NC(=O)CC4CC4)ccc3O[C@H]2[C@H](CO)O1 | -0.3 | 7.3 | 0.9 | -1.1 | -2.8 | -20.2
CN1CCN(C2Cc3ccccc3Sc3ccc(Cl)cc32)CC1 (centres undefined) | 0.4 | 1.3 | . | 8.1 | 1.0 | -2.0
Cc1nn(-c2ccccc2)c2c1C1(C(=O)N3c4c(cccc41)C(C)CC3(C)C)C(C#N)=C(N)O2 (centres undefined) | . | -0.9 | -45.7* | 12.3 | 3.5 | 1.3
CN(C)C(=O)C[C@H]1C=C[C@H](NC(=O)c2ccc(F)cc2)[C@H](CO)O1 | 0.1 | -21.7 | 1.3 | -2.0 | 0.5 | -3.7
c1cc(Nc2cccc3nccnc23)c2nccnc2c1 | 4.7 | 1.9 | -7.9 | 25.7* | 0.3 | -1.4
CCn1c(-c2ccc3[nH]c(C)c(C)c3c2)n[nH]c1=S | . | 0.1 | -12.5 | 6.6 | 4.0 | 2.6
C[C@H]1CN([C@@H](C)CO)C(=O)c2cc(-c3cccnc3)cnc2O[C@@H]1CN(C)Cc1ccccc1 | 0.0 | . | 1.9 | . | . | .
O=C(CSc1nnnn1C1CCCCC1)NCCc1ccccc1 | . | -8.2 | -28.0* | 9.0 | 2.2 | -2.1
Cc1ccc(S(=O)(=O)Nc2ccc3c(c2)C(=O)N([C@@H](C)CO)C[C@H](C)[C@@H](CN(C)Cc2ccc(C(F)(F)F)cc2)OCCCC[C@@H](C)O3)cc1 | . | -5.7 | -0.4 | 3.0 | -2.4 | 16.9*
COC(=O)[C@H]1[C@H](CO)[C@H]2Cn3c(ccc(-c4cccc(F)c4)c3=O)[C@H]2N1Cc1ccncc1 | 1.1 | -2.0 | -0.1 | -1.0 | -7.7 | -15.2
SMILES | E-selectin induc | S100A4 inh HTS | Ecoli rRNA inh | AF4-AF9 inh | ERAP1 inh | SIRT5 inh
C[C@@H]1CN([C@H](C)CO)C(=O)Cc2cc(NC(=O)Cn3cnnn3)ccc2O[C@@H]1CN(C)Cc1ccncc1 | -1.5 | 17.6 | 2.2 | -3.3 | -2.1 | 1.7
COc1cc(/C=C2\C(=N)N3N=C(S(C)(=O)=O)SC3=NC2=O)ccc1OCCOc1ccc(C)cc1 | 0.1 | 8.3 | -1.8 | 6.8 | -0.2 | 8.1
CC(=O)c1cnc(SCc2ccc(Cl)cc2)nc1C | . | 2.5 | -28.2* | -2.6 | 6.9 | -4.6
CSS(=O)(=O)c1cccc2cccnc12 | -0.1 | -5.2 | 19.1 | -3.8 | 85.1* | -1.7
O=C(O)c1ccc(OCC(O)Cn2c3ccccc3c3ccccc32)cc1 (centres undefined) | . | 0.2 | -46.0* | 1.6 | -0.8 | 23.9*
C[C@@H]1CN([C@H](C)CO)C(=O)c2cc(C#Cc3ccc(F)cc3)cnc2O[C@@H]1CN(C)S(C)(=O)=O | 0.2 | 3.8 | -1.6 | -0.3 | 4.5 | -3.8
C[C@@H]1CN([C@@H](C)CO)C(=O)Cc2cc(NC(=O)CCCN(C)C)ccc2O[C@H]1CN(C)Cc1ccc(C(=O)Nc2ccccc2N)cc1 | . | 6.2 | 4.4 | 31.2* | -0.9 | .
CCn1c(CSCc2ccccc2)n[nH]c1=S | . | -0.5 | 8.7 | -3.2 | 2.5 | 36.6*
O=C(CN1C(=O)NC2(CCCC2)C1=O)N1CCN(c2ccccc2O)CC1 | -1.1 | 1.4 | -1.7 | -13.4 | -1.1 | 17.8*
N/C(Cc1cccc2ccccc12)=N\OC(=O)c1ccc(Br)o1 | . | 1.5 | 20.3 | -4.8 | 3.3 | -0.7
Cc1ccc(S(=O)(=O)N(C)C[C@@H]2OCCCC[C@@H](C)Oc3ccc(NS(=O)(=O)c4ccccc4)cc3C(=O)N([C@H](C)CO)C[C@H]2C)cc1 | 0.0 | -15.3 | -0.4 | 1.2 | 3.5 | 21.6*
Cc1noc(C)c1S(=O)(=O)N(C)C[C@@H]1OCCCC[C@H](C)Oc2ccc(NS(C)(=O)=O)cc2C(=O)N([C@@H](C)CO)C[C@H]1C | -0.1 | -1.9 | -1.0 | -12.2 | 1.0 | -1.2
O=C(NCc1ccccc1)c1csc(-c2cccnc2)n1 | 15.7 | 2.0 | -37.2* | -1.3 | 0.9 | 2.8
C[C@@H]1CN([C@@H](C)CO)C(=O)c2c(c3ccccc3n2C)-c2ccccc2CO[C@H]1CN(C)Cc1cccc(C(=O)Nc2ccccc2N)c1 | -0.3 | 1.0 | 2.6 | 5.1 | 0.5 | 17.3*
CCNC(=O)C[C@H]1CC[C@@H]2[C@@H](COc3ccc(NC(=O)c4ccc5c(c4)OCO5)cc3C(=O)N2C)O1 | -0.1 | -1.6 | -1.9 | 1.4 | 1.4 | 3.9
Cc1ccc(F)cc1NC(=O)N1CCN(c2ccnc3cc(Cl)ccc23)CC1 | -0.1 | -2.2 | -18.0 | -1.5 | . | 4.5
